Assays:
[1] = test system: Human immunodeficiency virus 1; assay: Antiviral activity against HIV1 with reverse transcriptase Y181I mutation in human CEM cells assessed as protection against virus-induced cytopathicity; assay type: functional, organism-based; settings: Human immunodeficiency virus 1, CCRF-CEM
Outline: (§1)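 CEM cells (~3 × 10⁵ cells/mL) were infected with ~100 CCID₅₀ virus per mL and seeded with serial compound dilutions. After 4 days at 37 °C, syncytium (giant cell) formation was scored microscopically. EC₅₀ is the concentration giving 50% protection against virus cytopathicity.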

[2] = test system: Human immunodeficiency virus 1; assay: Antiviral activity against HIV1 with reverse transcriptase K103N mutation in human CEM cells assessed as protection against virus-induced cytopathicity; assay type: functional, organism-based; settings: Human immunodeficiency virus 1, CCRF-CEM; outline: as §1
[3] = test system: Human immunodeficiency virus 1; assay: Antiviral activity against HIV1 with reverse transcriptase Y188L mutation in human CEM cells assessed as protection against virus-induced cytopathicity; assay type: functional, organism-based; settings: Human immunodeficiency virus 1, CCRF-CEM; outline: as §1
[4] = test system: Human immunodeficiency virus 1; assay: Antiviral activity against HIV1 with reverse transcriptase L100I mutation in human CEM cells assessed as protection against virus-induced cytopathicity; assay type: functional, organism-based; settings: Human immunodeficiency virus 1, CCRF-CEM; outline: as §1
[5] = test system: Human immunodeficiency virus 1; assay: Antiviral activity against HIV1 with reverse transcriptase Y181C mutation in human CEM cells assessed as protection against virus-induced cytopathicity; assay type: functional, organism-based; settings: Human immunodeficiency virus 1, CCRF-CEM; outline: as §1
[6] = test system: Vesicular stomatitis virus; assay: Antiviral activity against VSV in human HEL cells assessed as protection against virus-induced cytopathicity; assay type: functional, organism-based
[7] = test system: Human alphaherpesvirus 1; assay: Antiviral activity against thymidine kinase deficient and acyclovir resistant HSV1 KOS in human HEL cells assessed as protection against virus-induced cytopathicity; assay type: functional, organism-based; settings: Human alphaherpesvirus 1, KOS
[8] = test system: L1210; assay: Antiproliferative activity against mouse L1210 cells after 2 days; assay type: cell-based; settings: L1210, 48 h
Outline: (§2)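 Cells seeded at 5 × 10⁴ to 7.5 × 10⁴ cells/200 µL with or without serial compound dilutions; incubated at 37 °C for 2 days (L1210) or 3 days (Molt4/C8, CEM). Cell numbers counted with a Coulter counter. CC₅₀ = concentration reducing proliferation by 50% versus untreated controls, read from plots of cell number (% of control) against concentration. Means of at least two independent experiments.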

[9] = test system: Human respirovirus 3; assay: Antiviral activity against Parainfluenza virus type 3 in african green monkey Vero cells assessed as protection against virus-induced cytopathicity; assay type: functional, organism-based; settings: Human respirovirus 3, Vero
Outline: (§3)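 Confluent cell monolayers inoculated with 100 CCID₅₀ virus. After 1-2 h adsorption, residual virus removed and cultures incubated with varying compound concentrations. Cytopathicity scored once it reached completion in untreated infected controls. EC₅₀ = dose reducing virus-induced cytopathogenicity by 50%.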

[10] = Antiproliferative activity against human Molt4/C8 cells after 3 days; assay type: cell-based; settings: MOLT-4, 72 h; outline: as §2
[11] = target: Human immunodeficiency virus type 1 reverse transcriptase (Human immunodeficiency virus 1, UniProt Q72547); assay: Inhibition of HIV1 reverse transcriptase p66/p51; settings: read-out: IC50
[12] = test system: Respiratory syncytial virus; assay: Antiviral activity against RSV Long in human HeLa cells assessed as protection against virus-induced cytopathicity; assay type: functional, organism-based; outline: as §3
[13] = target: Human immunodeficiency virus type 1 reverse transcriptase (Human immunodeficiency virus 1, UniProt Q72547, L100I); assay: Inhibition of HIV1 reverse transcriptase p66/p51 L100I mutant; settings: read-out: IC50
Outline: (§4)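 Substrate was 0.5 µg poly(rA)/oligo(dT) 10:1 (0.3 µM 3′-OH ends) with 10 µM [³H]dTTP, at 37 °C. Acid-precipitable radioactivity was counted on GF/C filters after TCA washes.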

[14] = test system: Mammalian orthoreovirus 1; assay: Antiviral activity against Reovirus 1 in african green monkey Vero cells assessed as protection against virus-induced cytopathicity; assay type: functional, organism-based; settings: Mammalian orthoreovirus 1, Vero; outline: as §3
[15] = test system: CCRF-CEM; assay: Antiproliferative activity against human CEM cells after 3 days; assay type: cell-based; settings: 72 h; outline: as §2
[16] = test system: Human immunodeficiency virus 2; assay: Antiviral activity against HIV2 ROD in human CEM cells assessed as protection against virus-induced cytopathicity after 4 days; assay type: functional, organism-based; settings: Human immunodeficiency virus 2, ROD, CCRF-CEM, 96 h
Outline: (§5)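 CEM cells (~3 × 10⁵ cells/mL) infected with ~100 CCID₅₀ per mL of HIV-1 (IIIB) or HIV-2 (ROD), then seeded into wells containing compound dilutions. After 4 days at 37 °C, syncytium (giant cell) formation was examined microscopically. EC₅₀ = concentration protecting CEM cells from HIV cytopathicity by 50%.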

[17] = test system: Felid alphaherpesvirus 1; assay: Antiviral activity against Feline herpesvirus in feline […] cells assessed as inhibition of virus-induced cytopathicity; assay type: functional, organism-based
[18] = test system: Human alphaherpesvirus 1; assay: Antiviral activity against HSV1 KOS in human HEL cells assessed as protection against virus-induced cytopathicity; assay type: functional, organism-based; settings: Human alphaherpesvirus 1, KOS
[19] = target: Human immunodeficiency virus type 1 reverse transcriptase (Human immunodeficiency virus 1, UniProt Q72547, K103N); assay: Inhibition of HIV1 reverse transcriptase p66/p51 K103N mutant; settings: read-out: IC50; outline: as §4
[20] = Cytotoxicity against feline CRFK cells by MTS assay; assay type: cell-based, Felis catus; settings: cat
[21] = test system: Punta Toro virus; assay: Antiviral activity against Punta Toro virus in african green monkey Vero cells assessed as protection against virus-induced cytopathicity; assay type: functional, organism-based; outline: as §3
[22] = test system: Influenza B virus; assay: Antiviral activity against influenza B virus in MDCK cells assessed as reduction of virus-induced cytopathicity by visual cytopathic effect scoring method; assay type: functional, organism-based
[23] = Cytotoxicity against MDCK cells assessed as drug level causing microscopically detectable alteration of normal cell morphology; assay type: cell-based, Canis lupus familiaris; settings: dog
[24] = test system: Influenza A virus H3N2; assay: Antiviral activity against influenza H3N2 virus in MDCK cells assessed as reduction of virus-induced cytopathicity by MTS method; assay type: functional, organism-based
[25] = target: Human immunodeficiency virus type 1 reverse transcriptase (Human immunodeficiency virus 1, UniProt Q72547, Y181I); assay: Inhibition of HIV1 reverse transcriptase p66/p51 Y181I mutant; settings: read-out: IC50; outline: as §4
[26] = Cytotoxicity against african green monkey Vero cells assessed as drug level causing microscopically detectable alteration of normal cell morphology after 3 days; assay type: cell-based; settings: chlorocebus sabaeus
Outline: (§6)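 Serial compound dilutions added to confluent HeLa or Vero monolayers. MCC = minimum concentration causing microscopically detectable alteration of cell morphology after 3 days of incubation.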

[27] = test system: Influenza A virus H3N2; assay: Antiviral activity against influenza H3N2 virus in MDCK cells assessed as reduction of virus-induced cytopathicity by visual cytopathic effect scoring method; assay type: functional, organism-based
[28] = Cytotoxicity against human HEL cells assessed as drug level causing microscopically detectable alteration of normal cell morphology after 3 days; assay type: cell-based
[29] = Cytotoxicity against human HeLa cells assessed as drug level causing microscopically detectable alteration of normal cell morphology after 3 days; assay type: cell-based; outline: as §6
[30] = test system: Influenza A virus; assay: Antiviral activity against influenza H1N1 virus in MDCK cells assessed as reduction of virus-induced cytopathicity by MTS method; assay type: functional, organism-based; settings: Influenza A virus, H1N1, MDCK
[31] = test system: Coxsackievirus B4; assay: Antiviral activity against Coxsackievirus B4 in human HeLa cells assessed as protection against virus-induced cytopathicity; assay type: functional, organism-based; settings: Enterovirus B; outline: as §3
[32] = test system: Vaccinia virus; assay: Antiviral activity against Vaccinia virus Lederle in human HEL cells assessed as protection against virus-induced cytopathicity; assay type: functional, organism-based; settings: Orthopoxvirus vaccinia
[33] = test system: Vesicular stomatitis virus; assay: Antiviral activity against VSV in human HeLa cells assessed as protection against virus-induced cytopathicity; assay type: functional, organism-based
[34] = test system: Human immunodeficiency virus 1; assay: Antiviral activity against HIV1 3B in human CEM cells assessed as protection against virus-induced cytopathicity after 4 days; assay type: functional, organism-based; settings: Human immunodeficiency virus 1, 3B, CCRF-CEM, 96 h; outline: as §5
[35] = test system: Human alphaherpesvirus 2; assay: Antiviral activity against HSV2 G in human HEL cells assessed as protection against virus-induced cytopathicity; assay type: functional, organism-based; settings: Human alphaherpesvirus 2, strain G; outline: as §3
[36] = test system: Coxsackievirus B4; assay: Antiviral activity against Coxsackievirus B4 in african green monkey Vero cells assessed as protection against virus-induced cytopathicity; assay type: functional, organism-based; settings: Enterovirus B; outline: as §3
[37] = test system: Sindbis virus; assay: Antiviral activity against Sindbis virus in african green monkey Vero cells assessed as protection against virus-induced cytopathicity; assay type: functional, organism-based; outline: as §3
[38] = test system: Feline coronavirus; assay: Antiviral activity against Feline coronavirus in feline […] cells assessed as inhibition of virus-induced cytopathicity; assay type: functional, organism-based; settings: Alphacoronavirus 1
[39] = Cytotoxicity against MDCK cells by MTS assay; assay type: cell-based, Canis lupus familiaris; settings: dog
[40] = test system: Influenza A virus; assay: Antiviral activity against influenza H1N1 virus in MDCK cells assessed as reduction of virus-induced cytopathicity by visual cytopathic effect scoring method; assay type: functional, organism-based
[41] = test system: Influenza B virus; assay: Antiviral activity against influenza B virus in MDCK cells assessed as reduction of virus-induced cytopathicity by MTS method; assay type: functional, organism-based

O=C1Nc2ccc(Cl)cc2[C@@](C#CC2CC2)(C(F)(F)F)O1 [EFAVIRENZ]
IC50 [1]: 0.012 µM | IC50 [2]: 0.13 µM | IC50 [3]: 0.76 µM | IC50 [4]: 0.022 µM | IC50 [5]: 0.16 µM

Cc1cc(C)cc(S(=O)(=O)c2c(C(=O)NC(C)C(N)=O)[nH]c3ccc(Cl)cc23)c1 (configuration not stated)
EC50 [6]: > 100 µM | EC50 [7]: > 100 µM | IC50 [8]: 12 µM | EC50 [9]: > 20 µM | IC50 [1]: > 1 µM | IC50 [10]: 3.8 µM | IC50 [11]: 0.02 µM | EC50 [12]: > 100 µM | IC50 [13]: 0.112 µM | IC50 [2]: 0.014 µM | EC50 [14]: > 20 µM | IC50 [15]: 11 µM | EC50 [16]: > 10 µM | EC50 [17]: > 20 µM | EC50 [18]: > 100 µM | IC50 [3]: 0.66 µM | IC50 [19]: 0.19 µM | CC50 [20]: 39.3 µM | EC50 [21]: > 20 µM | EC50 [22]: > 4 µM | IC50 [4]: 0.009 µM | MCC [23]: 20 µM | EC50 [24]: > 4 µM | IC50 [25]: 2.49 µM | MCC at 72 h [26]: 100 µM | EC50 [27]: > 4 µM | MCC at 72 h [28]: > 100 µM | MCC at 72 h [29]: 100 µM | EC50 [30]: > 4 µM | EC50 [31]: 6 µM | EC50 [32]: > 100 µM | EC50 [33]: > 100 µM | IC50 [5]: 0.096 µM | EC50 [34]: 0.0016 µM | EC50 [35]: > 100 µM | EC50 [36]: > 20 µM | EC50 [37]: > 20 µM | EC50 [38]: > 20 µM | CC50 [39]: 16 µM | EC50 [40]: > 4 µM | EC50 [41]: > 4 µM

Cc1cc(C)cc(S(=O)(=O)c2c(C(=O)NCCS(N)(=O)=O)[nH]c3ccc(Cl)cc23)c1
EC50 [6]: > 4 µM | EC50 [7]: > 4 µM | IC50 [8]: 20 µM | EC50 [9]: > 20 µM | IC50 [1]: > 1 µM | IC50 [10]: 12 µM | IC50 [11]: 0.0004 µM | EC50 [12]: > 4 µM | IC50 [13]: 0.025 µM | IC50 [2]: 0.04 µM | EC50 [14]: 20 µM | IC50 [15]: 14 µM | EC50 [16]: > 10 µM | EC50 [17]: > 4 µM | EC50 [18]: > 4 µM | IC50 [3]: > 1 µM | IC50 [19]: 0.584 µM | CC50 [20]: 8.5 µM | EC50 [21]: 20 µM | EC50 [22]: > 4 µM | IC50 [4]: 0.0012 µM | MCC [23]: 20 µM | EC50 [24]: > 4 µM | IC50 [25]: > 40 µM | MCC at 72 h [26]: 100 µM | EC50 [27]: > 4 µM | MCC at 72 h [28]: 20 µM | MCC at 72 h [29]: 20 µM | EC50 [30]: > 4 µM | EC50 [31]: > 4 µM | EC50 [32]: > 4 µM | EC50 [33]: > 4 µM | IC50 [5]: 0.23 µM | EC50 [34]: 0.0014 µM | EC50 [35]: > 4 µM | EC50 [36]: 9 µM | EC50 [37]: 20 µM | EC50 [38]: > 4 µM | CC50 [39]: 7.9 µM | EC50 [40]: > 4 µM | EC50 [41]: > 4 µM

From ChEMBL document CHEMBL1153955, “Indolylarylsulfones bearing natural and unnatural amino acids. Discovery of potent inhibitors of HIV-1 non-nucleoside wild type and resistant mutant strains reverse transcriptase and coxsackie B4 virus” (J Med Chem, 2009)
